Measured values of several laboratories.
SQLE: Squalene monooxygenase (SQLE, Homo sapiens, UniProt Q14534)
ADRA1A: Alpha-1A adrenergic receptor (ADRA1A, Homo sapiens, UniProt P35348)

SMILES	target	assay	endpoint	result
O=C[C@H](O)[C@@H](O)[C@H](O)[C@H](O)COP(=O)(O)O	Hexokinase HKDC1 (Homo sapiens, UniProt Q2TB90)	enzyme activity, inhibitor, absorbance	Ki	> 1000 µM
O=C(O)[C@H]1O[C@@H](Oc2cc3oc(-c4ccccc4)cc(=O)c3c(O)c2O)[C@H](O)[C@@H](O)[C@@H]1O	SQLE	enzyme activity, inhibitor	Ki	1.75 µM
Cc1cc(Oc2ncccc2CN2CCN(C(c3ccccc3)c3ccccc3)CC2)ccc1-c1c(C)c(=O)[nH]c(=O)n1C	ADRA1A	ligand displacement, radioligand	Ki	0.885 µM
Nc1ccn(C[C@@H](CO)OCP(=O)(O)O)c(=O)n1	Solute carrier family 22 member 6 (SLC22A6, Homo sapiens, UniProt Q4U2R8, S231A)	transporter uptake, inhibitor, fluorescence	IC50	344 µM
Cc1cc2nc3c(=O)[nH]c(=O)nc-3n(C[C@H](O)[C@H](O)[C@H](O)COP(=O)(O)OP(=O)(O)OC[C@H]3O[C@@H](n4cnc5c(N)ncnc54)[C@H](O)[C@@H]3O)c2cc1C	Dihydrolipoyl dehydrogenase, mitochondrial (DLD, Homo sapiens, UniProt P09622)	binding, SPR	Kd	1.27 µM
Cc1ccc(N2CCN(Cc3cccnc3Oc3ccc(-c4c(C)c(=O)[nH]c(=O)n4C)c(C)c3)CC2)cc1C	ADRA1A	ligand displacement, radioligand	Ki	3.42 µM
CN(C)C(=O)c1cc2cnc(Nc3ccc(C(=O)NCCCCCCOc4cccc5c4C(=O)N(C4CCC(=O)NC4=O)C5=O)cc3)nc2n1C1CCCC1 (centres unmarked)	High affinity nerve growth factor receptor (NTRK1, Homo sapiens, UniProt P04629)	binding, competition with immobilised ligand	Kd	< 0.2 µM
NC(=O)c1ccc[n+]([C@@H]2O[C@H](COP(=O)([O-])OP(=O)(O)OC[C@H]3O[C@@H](n4cnc5c(N)ncnc54)[C@H](O)[C@@H]3O)[C@@H](O)[C@H]2O)c1	Dihydrolipoyl dehydrogenase, mitochondrial (DLD, Homo sapiens, UniProt P09622, K430Q)	binding, SPR	Kd	1.14 µM
CC(C)C[C@H](NC(=O)[C@H](Cc1ccccc1)NC(=O)c1cnccn1)B(O)O	ATP-dependent Clp protease proteolytic subunit, mitochondrial (CLPP, Homo sapiens, UniProt Q16740)	binding	Kd	45 µM
Cc1cc(Oc2ncccc2CN2CCN(c3ccccc3C#N)CC2)ccc1-c1c(C)c(=O)[nH]c(=O)n1C	ADRA1A	ligand displacement, radioligand	Ki	1.21 µM
CC(=O)c1ccc2c(c1)N(CCCN1CCC(CCO)CC1)c1ccccc1S2	SQLE	enzyme activity, inhibitor	Ki	0.68 µM
